Sampled rows, rich in hits. Any-hit rate of the full collection: about 3.5%.
MrgX1 antag = human MrgX1 receptor antagonism, primary screen; Q96LB2; MRGX1-HEK293 calcium flux, Fluo-4, BAM8-22 antagonism; hits give low values; B-score at 10 µM; 310,000 compounds, 1.3% hits;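 active means calcium-response B-score plate-corrected more than 3 library SD below zero, starting fluorescence within 5 deviations, no agonist response on first addition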;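 further: peak minus trough fluorescence over baseline after final BAM8-22 challenge near maximal dose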
Target sequence (Q96LB2 whole entry, looked up): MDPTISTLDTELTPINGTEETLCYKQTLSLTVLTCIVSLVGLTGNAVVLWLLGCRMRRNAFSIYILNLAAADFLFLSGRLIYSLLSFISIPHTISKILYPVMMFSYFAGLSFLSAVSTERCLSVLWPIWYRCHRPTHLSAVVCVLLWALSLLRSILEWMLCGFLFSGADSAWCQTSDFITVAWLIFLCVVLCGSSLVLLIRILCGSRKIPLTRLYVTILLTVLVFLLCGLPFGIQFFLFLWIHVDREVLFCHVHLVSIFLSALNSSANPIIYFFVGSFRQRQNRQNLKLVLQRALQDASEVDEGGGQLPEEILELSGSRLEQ
RGS4 act = potentiators or activators of RGS4. HEK293 M3R/inducible RGS4, carbachol calcium flux Fluo4; hits give low values. B-score at 10 µM. 310,000 compounds, 0.92% hits. AID 463111;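 active means B-score of the integrated calcium signal more than 4 SD below the library mean, with starting fluorescence not abnormally high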;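 further: negative B-score means reduced calcium response which marks RGS4 activation or potentiation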
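test system = HEK293 cells with stable M3R and inducible RGS4 | schedule = recording 10 s baseline at 1 Hz, 100 s post-agonist | technique = Fluo4-AM (2 µM) calcium-flux fluorescence, kinetic read | measure = Agonist-evoked peak-minus-minimum fluorescence over baseline, integrated ratio, B score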
MrgX1 ag = agonists of human MrgX1 receptor. MrgX1-HEK293 cells, Fluo-4 calcium fluorescence, agonist mode; hits give high values. B-score at 10 µM. 310,000 compounds, 0.44% hits;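 active means calcium response B-score plate-corrected fluorescence ratio at least 3 library SD, with starting fluorescence B-score inside 5 SD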
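Material: MrgX1-expressing HEK293 cells; input: 15,000 cells per well; doses: test compound given as first of three sequential additions; schedule: overnight plating before 1 h dye loading; technique: Fluo-4 NW calcium-flux fluorescence, kinetic read; evaluation: baseline-normalised fluorescence change ratio, B-scored; control set: plate-wise positive and negative controls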
MrgX1 PAM = allosterically activates human MrgX1 receptor signaling | MrgX1-HEK293, Fluo-4 calcium flux, FDSS; hits give high values | 310,000 compounds, 0.63% hits | B-score at 10 µM | Q96LB2;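 active means plate-corrected calcium response at least 3 library SD above typical, normal starting fluorescence, not activating the receptor alone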;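 further: compound read alongside a low EC10 to EC30 dose of BAM8-22 agonist; peak minus trough fluorescence over baseline measured at the second addition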
RGS4 block = human RGS4 inhibition; HEK293 M3R/RGS4 inducible, Fluo-4 calcium flux; hits give high values; triggered by carbachol at its EC20; AID 463165; 310,000 compounds, 0.45% hits; P49798; B-score at 10 µM;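 active means B-score, a plate-corrected calcium signal, over three deviations above library mean, with baseline fluorescence within five deviations of library mean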;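 further: RGS4 expression induced by doxycycline in cells with stable M3 receptor; B-score is computed from the integrated fluorescence ratio over baseline after carbachol; higher B-score means a larger calcium signal and so more RGS4 inhibition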
Target sequence (P49798 whole entry, looked up): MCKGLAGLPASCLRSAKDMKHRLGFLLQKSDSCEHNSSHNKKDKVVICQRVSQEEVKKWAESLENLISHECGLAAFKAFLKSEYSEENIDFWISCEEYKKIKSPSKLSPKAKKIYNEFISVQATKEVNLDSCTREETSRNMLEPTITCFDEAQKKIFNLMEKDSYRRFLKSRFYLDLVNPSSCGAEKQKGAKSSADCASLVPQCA
RGS4 block valid = RGS4 inhibitor validation | shares compounds with RGS4 block | HEK293 M3R/RGS4, carbachol calcium Fluo-4 fluorescence; carbachol added at its EC20; 0 = buffer wells, 100 = carbachol control | 1,700 compounds, 65% hits | calcium response, % at 10 µM;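 active means duplicate-averaged calcium response above the buffer-only control mean plus 5 SD of those controls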;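 further: integrated fluorescence ratio F max minus min over baseline F0; higher response in RGS4-induced cells means RGS4 inhibition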
M3R Ca ctr = counter-screen for RGS4 inhibitors: effect in non-induced cells; 1,900 compounds, 20% hits; activity (percent), % at 10 µM; AID 493000; HEK293 M3R non-induced, carbachol calcium Fluo-4; submaximal (EC20) carbachol stimulus; buffer wells 0%, carbachol control wells 100%; shares compounds with RGS4 block; call rule not given here;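 further: RGS4 induction absent so cells express M3R without RGS4; higher means more calcium signal and flags a non-specific hit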
RGS4 inh ctr2 = second RGS4 inhibitor counter-screen in uninduced cells lacking carbachol. shares compounds with RGS4 block. HEK293 M3R/RGS4 non-induced, Fluo-4 calcium, no carbachol; normalised: buffer wells 0%, carbachol wells 100%. calcium response (agonist-mode artifact), % at 10 µM. 1,900 compounds, 22% hits;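 active means duplicate-averaged calcium rise in uninduced cells above buffer wells' mean plus 5 SD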
Large screens that a line does not name were inactive (follow-up assays come after a bar, where shown).

Fc1cccc(Cl)c1CSc1nnc(COc2cccc3cccnc23)o1	none
Cc1ccc(S(=O)(=O)N2CCCOC2CNC(=O)C(=O)NC2CCCC2)cc1 (stereo unspecified)	none | RGS4 block valid inactive | M3R Ca ctr inactive | RGS4 inh ctr2 inactive
Cn1c(=O)[nH]c(=O)c2c1nc([N+](=O)[O-])n2Cc1ccccc1	RGS4 block 12 | RGS4 block valid 71% | M3R Ca ctr 42% | RGS4 inh ctr2 inactive
C/C(=N/NC(=O)CNc1ccc(C)cc1)c1ccc(Cl)cc1	RGS4 block 5.5 | RGS4 block valid 7.0% | M3R Ca ctr inactive | RGS4 inh ctr2 inactive
Cc1ccc(/C=C2/NC(=O)N(Cc3ccc(Br)cc3)C2=O)o1	none | RGS4 block valid inactive | M3R Ca ctr inactive | RGS4 inh ctr2 22%
Cc1ccc(Nc2nc(N)nc(CCl)n2)cc1	RGS4 block 4.73 | RGS4 block valid 7.0% | M3R Ca ctr inactive | RGS4 inh ctr2 inactive
CC1(c2ccccc2Cl)NC(=O)N(CC(=O)Nc2ccc(N3CCCCC3)cc2)C1=O (stereo unspecified)	none
CC1CCCCN1C(=S)NCc1ccco1 (stereo unspecified)	none
Cc1ccc(N(Cc2cc3ccc(C)cc3[nH]c2=O)C(=O)c2ccco2)cc1	none | RGS4 block valid inactive | M3R Ca ctr inactive | RGS4 inh ctr2 inactive
CC1(c2ccc3ccccc3c2)NC(=O)N(CC(=O)N2CCN(c3ccccc3O)CC2)C1=O (stereo unspecified)	none
Cc1ccc(SCc2[nH]nc3c2C2(C(=O)Nc4ccc(F)cc42)C(C#N)=C(N)O3)cc1 (stereo unspecified)	none | M3R Ca ctr inactive | RGS4 inh ctr2 inactive
COCC(=O)Nc1ncc(S(=O)(=O)c2ccc([N+](=O)[O-])cc2)s1	none
O=C(c1ccco1)N1CCN(C(=O)C2Cc3ccccc3CN2S(=O)(=O)c2ccc(F)cc2)CC1 (stereo unspecified)	none
Cc1cc(-n2c(C)cc(C(=O)COc3ccccc3[N+](=O)[O-])c2C)no1	RGS4 block 5.1 | RGS4 block valid inactive | M3R Ca ctr inactive | RGS4 inh ctr2 inactive
C=CCn1c(-c2ccc(OC)c(OC)c2)n[nH]c1=S	none
CCOC(=O)c1ccc(NC(=S)N2CCCC(C(=O)N3CCCC3)C2)cc1 (stereo unspecified)	none
COc1ccc(/C=C2/C(=O)ON=C2c2ccccc2)cc1OC	none | M3R Ca ctr inactive | RGS4 inh ctr2 64%
CN=c1sc(C(=O)Nc2cccc(Cl)c2)cc(=O)n1C	RGS4 block 28 | RGS4 block valid 14% | M3R Ca ctr inactive | RGS4 inh ctr2 23%
COc1ccc(Oc2ncccc2[N+](=O)[O-])cc1	RGS4 block 13 | RGS4 block valid inactive | M3R Ca ctr inactive | RGS4 inh ctr2 inactive
Cc1ccc(-c2cc(-c3ccccc3[N+](=O)[O-])[nH]n2)c(O)c1	none | M3R Ca ctr inactive | RGS4 inh ctr2 inactive
Cc1cc(N=Cc2cc(Br)ccc2O)no1	RGS4 block 7.2 | RGS4 block valid 7.5% | M3R Ca ctr inactive | RGS4 inh ctr2 inactive
COc1ccc(/C=C2/S/C(=N/S(=O)(=O)Cc3ccccc3)NC2=O)cc1OC	RGS4 block 7.8 | RGS4 block valid 20% | M3R Ca ctr 48% | RGS4 inh ctr2 inactive
O=C(O)CCN1C(=O)/C(=C\c2ccc(-c3nc4ccccc4s3)o2)SC1=S	none | RGS4 block valid inactive | M3R Ca ctr inactive | RGS4 inh ctr2 54%

Source: PubChem BioAssay
